Assay outcomes from PubChem.
TLR9-MyD88 block = TLR9-MyD88 interaction inhibition | Q9NR96+Q99836 | CHO BLA complementation TLR9-MyD88, CCF4 FRET ratio | inhibition, % at 4.98 µM | 340,000 tested, 0.21% active;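 active means inhibition above the mean over all tested compounds plus 3 SD, cut at about 21% in these data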;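 further: 0% = DMSO only wells and 100% = clavulanate BLA inhibitor control wells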
Target sequence (Q99836 whole entry, looked up): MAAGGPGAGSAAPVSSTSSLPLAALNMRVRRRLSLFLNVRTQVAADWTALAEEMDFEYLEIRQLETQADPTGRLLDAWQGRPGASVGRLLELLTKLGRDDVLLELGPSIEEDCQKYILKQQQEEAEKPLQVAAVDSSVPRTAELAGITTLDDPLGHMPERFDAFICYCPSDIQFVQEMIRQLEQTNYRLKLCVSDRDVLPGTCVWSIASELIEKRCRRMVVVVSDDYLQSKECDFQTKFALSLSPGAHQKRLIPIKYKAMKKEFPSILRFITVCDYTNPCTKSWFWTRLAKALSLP
Target sequence (Q9NR96 whole entry, looked up): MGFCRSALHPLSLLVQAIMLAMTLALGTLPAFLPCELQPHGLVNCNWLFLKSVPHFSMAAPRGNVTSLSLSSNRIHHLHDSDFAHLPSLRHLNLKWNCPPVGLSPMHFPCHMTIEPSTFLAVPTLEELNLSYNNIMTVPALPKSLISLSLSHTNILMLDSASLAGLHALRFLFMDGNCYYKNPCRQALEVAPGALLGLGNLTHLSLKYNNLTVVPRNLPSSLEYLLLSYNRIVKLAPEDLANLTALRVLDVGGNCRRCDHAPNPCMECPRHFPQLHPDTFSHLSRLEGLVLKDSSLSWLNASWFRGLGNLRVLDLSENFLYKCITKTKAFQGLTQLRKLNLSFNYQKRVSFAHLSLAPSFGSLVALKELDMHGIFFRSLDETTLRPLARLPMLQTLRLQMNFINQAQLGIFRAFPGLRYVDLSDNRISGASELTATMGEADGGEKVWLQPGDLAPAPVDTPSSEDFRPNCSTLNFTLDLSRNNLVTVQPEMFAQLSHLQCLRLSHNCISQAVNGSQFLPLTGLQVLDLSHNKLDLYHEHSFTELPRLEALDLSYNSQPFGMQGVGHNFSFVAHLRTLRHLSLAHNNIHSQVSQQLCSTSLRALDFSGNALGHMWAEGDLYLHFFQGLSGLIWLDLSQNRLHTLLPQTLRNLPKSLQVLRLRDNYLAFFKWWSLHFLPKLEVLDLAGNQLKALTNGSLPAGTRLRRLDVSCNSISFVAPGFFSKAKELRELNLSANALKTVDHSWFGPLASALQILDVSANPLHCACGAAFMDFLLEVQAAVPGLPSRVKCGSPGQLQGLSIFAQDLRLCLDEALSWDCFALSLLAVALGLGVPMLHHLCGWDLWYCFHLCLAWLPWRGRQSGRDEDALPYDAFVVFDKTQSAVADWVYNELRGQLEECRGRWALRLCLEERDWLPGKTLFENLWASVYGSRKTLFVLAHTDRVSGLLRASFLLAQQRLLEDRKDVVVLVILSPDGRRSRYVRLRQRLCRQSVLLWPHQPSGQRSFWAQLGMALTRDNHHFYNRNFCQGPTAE
CHOP inh = blocks CHOP induction under ER stress; CHO-K1 CHOP-promoter luciferase, tunicamycin-induced, 15-18 h; inhibition, % at 10 µM; 220,000 tested, 3.8% active;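 active means compounds that reduced the stress-induced luciferase reporter signal by more than about 70% of percent inhibition, limit read from the data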;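 further: 0% = tunicamycin plus vehicle and 100% = wells without tunicamycin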
TLR4 MyD88 comp = TLR4-MyD88 interaction inhibition in cells; O00206+Q99836; HeLa CL3-4 TLR4/MyD88 BLA complementation, FRET ratio; inhibition, % at 8.4 µM; 200,000 tested, 0.18% active; in the data active means inhibition above about 25%;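 further: 0% = vehicle and 100% = reference inhibitor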
UPR XBP1 act = adaptive UPR (XBP1) activation; CHO-XBP1 luciferase reporter, IRE1-XBP1 UPR activation, luminescence; percent of tunicamycin response, DMSO as zero; 330,000 tested, 0.33% active; AID 463104; activation, % at 20 µM;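 active means versus positive control, 20 µM dose yields 30% or more activation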;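 further: 100% = tunicamycin at 10 µg/mL and 0% = DMSO only wells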
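Material: CHO cell line with stable XBP1 luciferase reporter; buffer or medium: F12 medium containing 10% fetal bovine serum; compound: single point, 20 µM final compound, 1% DMSO; incubation: 6 h treatment, 37 °C; measured by: glow luminescence from Steady-Glo reagent; evaluation: activation, % of tunicamycin; control set: tunicamycin high, DMSO low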
NOD2-RIPK2 inh = inhibitors of human NOD2-RIPK2 interaction; 360,000 tested, 0.38% active; inhibition, % at 4.98 µM; AID 624267; O43353; CHO BLA complementation NOD2-RIPK2, CCF4 ratio; in the data active means inhibition above about 21%;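 further: 0% = vehicle only and 100% = reference blocker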
UPR CHOP act = apoptotic UPR (CHOP) activation; activation, % at 10 µM; 330,000 tested, 0.34% active; AID 449763; CHO-CHOP luciferase reporter, luminescence; percent of tunicamycin response over DMSO baseline;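 active means at 10 µM dose, activation of 40% or more, normalized to positive control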;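 further: 100% = tunicamycin at 10 µg/mL and 0% = DMSO alone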
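Dosing – one dose, 10 µM in 0.5% DMSO · System – CHO-CHOP cells, stable luciferase reporter of PERK-eIF2a-CHOP signalling · Input – 500 cells/well · Control set – tunicamycin 10 µg/mL final as positive, DMSO-only wells as negative · Timing – 6 h compound treatment, 37 °C · Measure – % activation vs tunicamycin · Technique – luminescence read with Steady-Glo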
Starred values were filed as active, the others as inactive; nt = no result given; ! = not confirmed by another sample. The sample as a whole holds a higher share of hits than the screen did.

SMILES	TLR9-MyD88 block	CHOP inh	TLR4 MyD88 comp	UPR XBP1 act	NOD2-RIPK2 inh	UPR CHOP act
Cc1ccc(S(=O)(=O)Nc2ccc(-c3csc(-c4ccccc4)n3)cc2)cc1	7	94*	6	-2	-6	0
CC(=O)Nc1ccc(Nc2cc(C)nc3c(-c4ccc(Cl)cc4)c(C)nn23)cc1	10	84*	0	3	1	2
Cc1ccc2nc(NC(=O)CCCC(=O)O)sc2c1	6	82*	-6	-5	-11	-7
O=C(Oc1oc(-c2ccco2)nc1C=Nc1ccccc1)c1ccco1	2	-20	-12	-2	-1	4
O=C(C=Cc1cccc(O)c1)c1ccccc1O	-4	nt	nt	nt	3	nt
Cc1cc(C)nc(-n2nc(C)c(Br)c2Nc2ccc(Br)cc2)n1	-4	77*	-1	0	-2	0
CCCCCCn1c(CN2CCN(CCO)CC2)nc2c1c(=O)n(C)c(=O)n2C	-2	-6	2	-1	-4	0
CC1CCC(C(C)C)C(OC(=O)COC(=O)c2ccc(N)cc2)C1 (stereo not drawn)	1	84*	2	-3	-8	-1
Cc1ccc(NC(=O)CCC(=O)N/N=C/c2ccc(O)cc2O)cc1	1	nt	nt	-4	-1	-1
COc1cc(NC(=O)c2csc3c2CCCC3)ncn1	6	72*	-6	0	-6	4
COc1cccc(OCCCOc2ccccc2C(C)C)c1	8	71*	18	-2	-5	-1
c1cnc2c(c1)ccc1cccnc12	6	74*!	5	1	3	0
O=C(Cc1cccs1)Nc1nc2c(ccc3ccccc32)s1	-5	81*	-8	-2	-7	1
Cc1ccc(NC(=O)Cn2c(=O)oc3cc(S(=O)(=O)N4CCC(C)CC4)ccc32)cc1C	-7	74*	-6	-4	-7	1
CC(C)=CCc1c(O)cc2c(=O)c3ccc(O)cc3oc2c1O	3	nt	nt	18	-11	6
C=C(C)C(=O)N1CCN(C(=O)C(=C)C)c2ccccc21	-8	nt	nt	nt	-15	nt
Cc1ccc(S(=O)(=O)CCC(=O)Nc2cc(C)on2)cc1	-9	nt	nt	nt	-11	nt
Cn1cc(C2=C(c3ccc(Cl)cc3Cl)C(=O)NC2=O)c2ccccc21	-2	86*	nt	-4	-7	3
CN(Cc1ccccc1)C(=O)[C@@H]1CCCN1S(=O)(=O)c1ccc(Cl)cc1	-6	nt	nt	-3	-5	2
COc1ccc(C(=O)/C=C/c2cn(CC(O)CN3CCOCC3)c3ccccc23)cc1 (stereo not drawn)	11	28	0	nt	19	nt
Cc1ccc(OCC(=O)NNC(=O)CSc2ncnc3sc(C)c(C)c23)cc1	-2	89*	12	2	-10	-2
CC(=O)c1sc(NC(=O)COc2ccc(Cl)cc2C)nc1C	6	-28	nt	-1	9	1
CCOc1ccc(N/C=C/C(=O)c2ccccc2)c([N+](=O)[O-])c1	-6	87*	-4	-3	-5	-7
O=C(Cn1c(COc2ccccc2)nc2ccccc21)Nc1cc(Cl)ccc1Cl	2	82*	-6	4	-8	3
COc1cc(OC)cc(-c2cc3nc(C)c(CCC(=O)NC(C)CCc4ccco4)c(C)n3n2)c1 (stereo not drawn)	-6	nt	-2	-2	-12	-2
SMILES	TLR9-MyD88 block	CHOP inh	TLR4 MyD88 comp	UPR XBP1 act	NOD2-RIPK2 inh	UPR CHOP act
COc1ccccc1/C=C/C=N/n1c(-c2ccc(C)cc2)n[nH]c1=S	0	5	-8	3	8	4
CC(=O)Nc1ccccc1C	-8	nt	nt	-3	-16	1
O=C(Nc1cccc(Cl)c1)c1csc(COCCO)n1	nt	nt	nt	nt	4	nt
O=[N+]([O-])c1ccc(Br)c(CN2CCN(c3ncc(Cc4ccccc4)cn3)CC2)c1	nt	nt	nt	nt	2	nt
Clc1ccc(-c2noc(CSc3nnc(Cc4cccs4)n3-c3ccccc3)n2)cc1	-2	81*	-13	-2	2	0
C=CCc1cccc(C=Nc2cc(Br)ccc2O)c1O	-2	98*	-5	4	-19	3
COc1ccc(S(=O)(=O)NCCSCc2cccc(C)c2)cc1Br	-1	85*	-9	-2	4	2
COc1ccc(/C=C2/SC(=S)N(n3c(C)ccc3C)C2=O)cc1	-1	90*	3	-3	-7	1
O=C(CCN1C(=O)C2C3C=CC(C3)C2C1=O)Nc1ccc(F)cc1 (stereo not drawn)	6	86*	-5	-1	-5	-5
CCCCc1c(-c2ccccc2OC)ncn1CCc1ccccc1Cl	nt	nt	nt	nt	-8	nt
Cc1cccc(NS(=O)(=O)c2cc(NC(=O)CC(=O)c3ccc([N+](=O)[O-])cc3)ccc2C)c1	nt	93*	-2	nt	nt	nt
O=C(CSc1nnc2ccc(-c3ccc(Br)cc3)nn12)NCC1CCCO1 (stereo not drawn)	-5	nt	nt	0	-5	0
O=C(N/N=C/c1ccoc1)c1ccccc1F	2	nt	nt	-3	-6	4
CC(/C=C/C=C/c1ccccc1)=N/NC(=O)CNc1ccc(C)cc1	9	82*	7	-3	4	4
C=CCc1ccccc1OCC(=O)N/N=C/c1ccc(OC(C)=O)cc1OC(C)=O	-5	73*	-5	1	-1	-3
Cc1cccc(C(=O)Oc2c(Br)cc(Br)cc2/C=N/NC(=O)c2ccncc2)c1	8	nt	nt	3	-7	0
COc1ccc(CCNC(=O)c2cc(-c3cc(Cl)cc(Cl)c3)oc2C)cc1	5	70*	-8	0	1	-1
Clc1ccc(Oc2nc(Oc3ccc(Cl)cc3)nc(N3CCOCC3)n2)cc1	4	32	1	2	3	2
